Reference: ChEMBL document CHEMBL4312019, “Design, synthesis, and evaluation of compounds capable of reducing Pseudomonas aeruginosa virulence” (Eur J Med Chem, 2020)
The source made the active and inactive calls.

How the values were obtained:
[1] = molecular target: 5-hydroxytryptamine receptor 1A (Homo sapiens) (UniProt P08908); assay: Displacement of [3H]-8-OH-DPAT from human recombinant 5HT1A receptor expressed in stable CHO cells at 10 uM incubated for 90 mins by microbeta scintillation counting method; assay type: cell-based
In short: (§1)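 Primary radioligand binding screen run by the NIMH Psychoactive Drug Screening Program, with one test level of 10 μM. The read-out was inhibition of radioligand binding at each receptor.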

[2] = molecular target: 5-hydroxytryptamine receptor 1B (Homo sapiens) (UniProt P28222); assay: Displacement of [3H]-5-CT from human recombinant 5HT1B receptor expressed in stable HEK cells at 10 uM incubated for 90 mins by microbeta scintillation counting method; assay type: cell-based; in short: as §1
[3] = molecular target: 5-hydroxytryptamine receptor 1E (Homo sapiens) (UniProt P28566); assay: Displacement of [3H]-5-HT from human recombinant 5HT1E receptor expressed in stable HEK cells at 10 uM incubated for 90 mins by microbeta scintillation counting method; assay type: cell-based; in short: as §1
[4] = molecular target: 5-hydroxytryptamine receptor 2A (Homo sapiens) (UniProt P28223); assay: Displacement of [3H]-ketanserin from human recombinant 5HT2A receptor expressed in HEKT cells at 10 uM incubated for 90 mins by microbeta scintillation counting method; assay type: cell-based; in short: as §1
[5] = molecular target: 5-hydroxytryptamine receptor 2C (Homo sapiens) (UniProt P28335); assay: Displacement of [3H]-Mesulergin from human recombinant 5HT2C receptor expressed in CHO cells at 10 uM incubated for 90 mins by microbeta scintillation counting method; assay type: cell-based; in short: as §1
[6] = molecular target: Alpha-1A adrenergic receptor (Homo sapiens) (UniProt P35348); assay: Displacement of [3H]-prazosin from human recombinant alpha1A adrenergic receptor at 10 uM incubated for 90 mins by microbeta scintillation counting method; in short: as §1
[7] = molecular target: Alpha-1D adrenergic receptor (Homo sapiens) (UniProt P25100); assay: Displacement of [3H]-8-OH-DPAT from human recombinant alpha1D adrenergic receptor at 10 uM incubated for 90 mins by microbeta scintillation counting method; in short: as §1
[8] = molecular target: Beta-2 adrenergic receptor (Homo sapiens) (UniProt P07550); assay: Displacement of [125I]-CGP12177 from recombinant human beta2 adrenergic receptor expressed in HEK Flp-In cells measured after 90 mins by microbeta scintillation counting method; assay type: cell-based
[9] = molecular target: Beta-3 adrenergic receptor (Homo sapiens) (UniProt P13945); assay: Displacement of [3H]-CGP12177 from human recombinant adrenergic beta3 receptor expressed in Flp-In HEK cells incubated for 90 mins by microbeta scintillation counting method; assay type: cell-based
Rattus norvegicus [10] = species: Rattus norvegicus; assay: Displacement of [3H]-Flunitrazepam from BZP receptor in rat brain at 10 uM incubated for 90 mins by microbeta scintillation counting method; assay type: tissue-based; in short: as §1
[11] = molecular target: D(1A) dopamine receptor (Homo sapiens) (UniProt P21728); assay: Displacement of [3H]-SCH23390 from human recombinant dopamine D1 receptor expressed in HEKT cells incubated for 90 mins by microbeta scintillation counting method; assay type: cell-based
[12] = molecular target: D(2) dopamine receptor (Homo sapiens) (UniProt P14416); assay: Displacement of [3H]-N-methylspiperone from human recombinant dopamine D2 receptor expressed in stable fibroblast cells incubated for 90 mins by microbeta scintillation counting method; assay type: cell-based
[13] = molecular target: D(3) dopamine receptor (Homo sapiens) (UniProt P35462); assay: Displacement of [3H]-N-methylspiperone from human recombinant dopamine D3 receptor expressed in HEKT cells incubated for 90 mins by microbeta scintillation counting method; assay type: cell-based
[14] = molecular target: D(1B) dopamine receptor (Homo sapiens) (UniProt P21918); assay: Displacement of [3H]-SCH23390 from human recombinant dopamine D5 receptor expressed in HEKT cells incubated for 90 mins by microbeta scintillation counting method; assay type: cell-based
[15] = molecular target: GABA-A receptor; anion channel (Rattus norvegicus) (UniProt O09028+P15431+P18506+P18508+P19969+P20236+P23574+P23576+P28471+P28473+P30191+P62813+P63079+P63138+Q91ZM7+Q9ES14); assay: Displacement of [3H]-Muscimol from GABAA receptor in rat brain incubated for 90 mins by microbeta scintillation counting method; assay type: tissue-based
[16] = molecular target: Delta-type opioid receptor (Homo sapiens) (UniProt P41143); assay: Displacement of [3H]-DADLE from human recombinant DOR receptor expressed in stable HEK cells incubated for 90 mins by microbeta scintillation counting method; assay type: cell-based
[17] = molecular target: Kappa-type opioid receptor (Homo sapiens) (UniProt P41145); assay: Displacement of [3H]-U69593 from human recombinant KOR receptor expressed in stable HEK cells incubated for 90 mins by microbeta scintillation counting method; assay type: cell-based
[18] = molecular target: Mu-type opioid receptor (Homo sapiens) (UniProt P35372); assay: Displacement of [3H]-DAMGO from human recombinant MOR receptor expressed in stable HEK cells incubated for 90 mins by microbeta scintillation counting method; assay type: cell-based
[19] = molecular target: Histamine H2 receptor (Homo sapiens) (UniProt P25021); assay: Displacement of [125I]-Iodoaminopotentidine from human recombinant histamine H2 receptor expressed in stable HEK cells incubated for 90 mins by microbeta scintillation counting method; assay type: cell-based
[20] = molecular target: Histamine H3 receptor (Homo sapiens) (UniProt Q9Y5N1); assay: Displacement of [3H]-alpha-methylhistamine from human recombinant histamine H3 receptor expressed in Flp-In HEK cells incubated for 90 mins by microbeta scintillation counting method; assay type: cell-based
[21] = molecular target: Histamine H4 receptor (Homo sapiens) (UniProt Q9H3N8); assay: Displacement of [3H]-Histamine from human recombinant histamine H4 receptor expressed in HEKT cells incubated for 90 mins by microbeta scintillation counting method; assay type: cell-based
[22] = molecular target: Muscarinic acetylcholine receptor M2 (Homo sapiens) (UniProt P08172); assay: Displacement of [3H]-QNB/[3H]-NMS from human recombinant muscarinic acetylcholine M2 receptor expressed in stable CHO cells incubated for 90 mins by microbeta scintillation counting method; assay type: cell-based
[23] = molecular target: Muscarinic acetylcholine receptor M3 (Homo sapiens) (UniProt P20309); assay: Displacement of [3H]-QNB/[3H]-NMS from human recombinant muscarinic acetylcholine M3 receptor expressed in stable CHO cells incubated for 90 mins by microbeta scintillation counting method; assay type: cell-based
[24] = molecular target: Muscarinic acetylcholine receptor M4 (Homo sapiens) (UniProt P08173); assay: Displacement of [3H]-QNB/[3H]-NMS from human recombinant muscarinic acetylcholine M4 receptor expressed in stable CHO cells incubated for 90 mins by microbeta scintillation counting method; assay type: cell-based
[25] = molecular target: Sodium-dependent noradrenaline transporter (Homo sapiens) (UniProt P23975); assay: Displacement of [3H]-Nisoxetine from human recombinant NET receptor expressed in stable HEK cells incubated for 90 mins by microbeta scintillation counting method; assay type: cell-based
Rattus norvegicus [26] = species: Rattus norvegicus; assay: Displacement of [3H]-PK11195 from PBR in rat brain incubated for 90 mins by microbeta scintillation counting method; assay type: tissue-based
[27] = molecular target: Sigma non-opioid intracellular receptor 1 (Homo sapiens) (UniProt Q99720); assay: Displacement of [3H]-Pentazocine from human recombinant sigma1 receptor expressed in HEKT cells incubated for 90 mins by microbeta scintillation counting method; assay type: cell-based
[28] = molecular target: Sigma intracellular receptor 2 (Homo sapiens) (UniProt Q5BJF2); assay: Displacement of [3H]-[…] from human recombinant sigma2 receptor expressed in HEKT cells incubated for 90 mins by microbeta scintillation counting method; assay type: cell-based
[29] = molecular target: Sodium-dependent serotonin transporter (Homo sapiens) (UniProt P31645); assay: Displacement of [3H]-citalopram from recombinant human SERT expressed in HEK cell membranes at 10 uM incubated for 90 mins by scintillation counting method; in short: as §1

Measured: inhibition

Sequence of Histamine H2 receptor (Homo sapiens) (P25021 whole entry): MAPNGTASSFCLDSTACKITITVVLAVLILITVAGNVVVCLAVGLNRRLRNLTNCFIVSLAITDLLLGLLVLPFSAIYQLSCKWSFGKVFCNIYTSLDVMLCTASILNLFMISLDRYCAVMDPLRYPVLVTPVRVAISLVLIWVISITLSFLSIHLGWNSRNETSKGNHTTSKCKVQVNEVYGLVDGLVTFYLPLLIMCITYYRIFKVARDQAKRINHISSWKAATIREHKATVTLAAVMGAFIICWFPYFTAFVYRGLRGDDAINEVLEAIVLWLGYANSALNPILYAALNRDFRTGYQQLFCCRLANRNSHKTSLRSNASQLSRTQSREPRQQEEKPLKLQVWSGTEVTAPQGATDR
Sequence of Muscarinic acetylcholine receptor M4 (Homo sapiens) (P08173 whole entry): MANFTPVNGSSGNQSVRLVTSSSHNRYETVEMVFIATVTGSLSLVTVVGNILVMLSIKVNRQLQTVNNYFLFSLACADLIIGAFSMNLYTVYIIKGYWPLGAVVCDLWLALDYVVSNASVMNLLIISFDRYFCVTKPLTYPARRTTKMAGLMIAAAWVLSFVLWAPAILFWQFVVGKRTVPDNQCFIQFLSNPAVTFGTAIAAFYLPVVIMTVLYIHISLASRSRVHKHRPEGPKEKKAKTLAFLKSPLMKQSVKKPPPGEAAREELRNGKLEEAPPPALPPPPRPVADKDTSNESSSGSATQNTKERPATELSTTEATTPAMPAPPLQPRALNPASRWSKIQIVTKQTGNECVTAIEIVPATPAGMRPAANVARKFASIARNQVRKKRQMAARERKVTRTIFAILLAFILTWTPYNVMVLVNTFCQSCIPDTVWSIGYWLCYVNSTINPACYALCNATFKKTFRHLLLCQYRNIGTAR
Sequence of Beta-3 adrenergic receptor (Homo sapiens) (P13945 whole entry, looked up): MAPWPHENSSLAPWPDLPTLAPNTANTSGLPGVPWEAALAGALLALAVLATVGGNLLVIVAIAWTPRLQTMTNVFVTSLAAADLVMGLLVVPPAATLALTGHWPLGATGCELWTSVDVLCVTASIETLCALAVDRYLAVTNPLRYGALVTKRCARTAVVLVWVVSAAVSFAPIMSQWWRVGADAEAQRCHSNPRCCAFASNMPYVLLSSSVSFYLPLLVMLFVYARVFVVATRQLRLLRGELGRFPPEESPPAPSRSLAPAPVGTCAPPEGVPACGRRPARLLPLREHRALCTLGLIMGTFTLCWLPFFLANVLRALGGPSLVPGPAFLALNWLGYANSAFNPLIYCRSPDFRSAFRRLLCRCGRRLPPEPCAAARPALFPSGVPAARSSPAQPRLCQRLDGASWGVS
Sequence of 5-hydroxytryptamine receptor 2A (Homo sapiens) (P28223 whole entry): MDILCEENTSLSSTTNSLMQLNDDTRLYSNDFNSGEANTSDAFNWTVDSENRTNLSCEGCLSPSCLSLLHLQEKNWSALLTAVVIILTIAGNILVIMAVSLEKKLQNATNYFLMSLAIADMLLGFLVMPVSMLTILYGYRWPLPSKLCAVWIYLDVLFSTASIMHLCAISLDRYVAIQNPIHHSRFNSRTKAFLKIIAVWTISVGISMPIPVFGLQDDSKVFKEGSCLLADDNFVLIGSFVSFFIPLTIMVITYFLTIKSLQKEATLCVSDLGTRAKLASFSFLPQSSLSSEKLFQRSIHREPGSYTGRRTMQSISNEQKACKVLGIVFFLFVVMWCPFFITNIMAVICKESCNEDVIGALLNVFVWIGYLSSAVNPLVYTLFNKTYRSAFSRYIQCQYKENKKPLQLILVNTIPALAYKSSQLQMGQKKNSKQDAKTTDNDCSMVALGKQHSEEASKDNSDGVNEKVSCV
Sequence of Alpha-1A adrenergic receptor (Homo sapiens) (P35348 whole entry): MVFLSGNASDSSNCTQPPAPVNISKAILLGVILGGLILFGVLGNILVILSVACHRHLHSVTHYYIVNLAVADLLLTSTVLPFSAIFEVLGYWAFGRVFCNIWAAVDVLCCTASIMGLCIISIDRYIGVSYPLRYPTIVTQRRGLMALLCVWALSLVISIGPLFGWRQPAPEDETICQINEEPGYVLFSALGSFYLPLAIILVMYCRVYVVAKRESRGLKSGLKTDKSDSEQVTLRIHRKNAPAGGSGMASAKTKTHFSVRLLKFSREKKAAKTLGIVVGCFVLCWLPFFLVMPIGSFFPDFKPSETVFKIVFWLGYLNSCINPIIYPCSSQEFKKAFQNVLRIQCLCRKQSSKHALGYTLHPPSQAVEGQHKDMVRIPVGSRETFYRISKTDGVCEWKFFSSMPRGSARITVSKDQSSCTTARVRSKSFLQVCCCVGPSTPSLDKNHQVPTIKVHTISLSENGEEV
Sequence of D(3) dopamine receptor (Homo sapiens) (P35462 whole entry): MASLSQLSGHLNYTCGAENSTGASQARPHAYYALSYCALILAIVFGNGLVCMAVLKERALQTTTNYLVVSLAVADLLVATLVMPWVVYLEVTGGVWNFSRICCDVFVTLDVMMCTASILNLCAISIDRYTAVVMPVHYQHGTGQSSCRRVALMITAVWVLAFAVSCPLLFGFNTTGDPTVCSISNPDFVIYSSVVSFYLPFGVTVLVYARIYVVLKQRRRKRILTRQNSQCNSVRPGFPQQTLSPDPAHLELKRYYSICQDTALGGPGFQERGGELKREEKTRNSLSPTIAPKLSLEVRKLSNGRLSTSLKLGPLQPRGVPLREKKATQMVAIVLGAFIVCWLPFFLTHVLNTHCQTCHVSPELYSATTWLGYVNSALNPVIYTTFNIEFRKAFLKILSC
Sequence of Sigma non-opioid intracellular receptor 1 (Homo sapiens) (Q99720 whole entry): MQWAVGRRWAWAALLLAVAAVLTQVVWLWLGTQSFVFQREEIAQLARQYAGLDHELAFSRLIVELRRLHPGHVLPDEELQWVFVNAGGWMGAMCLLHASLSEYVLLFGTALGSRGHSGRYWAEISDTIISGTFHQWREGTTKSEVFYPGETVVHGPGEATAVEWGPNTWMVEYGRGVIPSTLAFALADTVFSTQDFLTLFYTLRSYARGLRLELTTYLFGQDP
Sequence of Sodium-dependent serotonin transporter (Homo sapiens) (P31645 whole entry, looked up): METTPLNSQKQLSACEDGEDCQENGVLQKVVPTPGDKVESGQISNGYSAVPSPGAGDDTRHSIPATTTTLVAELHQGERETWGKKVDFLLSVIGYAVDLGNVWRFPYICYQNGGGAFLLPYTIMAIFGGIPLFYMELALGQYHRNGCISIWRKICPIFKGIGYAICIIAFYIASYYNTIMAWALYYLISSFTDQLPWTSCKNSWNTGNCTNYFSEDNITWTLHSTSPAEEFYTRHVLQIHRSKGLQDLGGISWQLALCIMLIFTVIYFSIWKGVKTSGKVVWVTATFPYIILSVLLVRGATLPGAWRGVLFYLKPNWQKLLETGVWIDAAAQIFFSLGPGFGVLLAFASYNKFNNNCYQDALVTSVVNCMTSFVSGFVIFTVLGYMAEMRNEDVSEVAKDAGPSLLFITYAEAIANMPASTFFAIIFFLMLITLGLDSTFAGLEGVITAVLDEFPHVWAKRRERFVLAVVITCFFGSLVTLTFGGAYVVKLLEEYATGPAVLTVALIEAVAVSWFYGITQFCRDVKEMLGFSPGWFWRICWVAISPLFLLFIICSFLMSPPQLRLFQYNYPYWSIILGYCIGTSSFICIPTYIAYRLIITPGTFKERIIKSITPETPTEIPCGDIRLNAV
Sequence of 5-hydroxytryptamine receptor 2C (Homo sapiens) (P28335 whole entry): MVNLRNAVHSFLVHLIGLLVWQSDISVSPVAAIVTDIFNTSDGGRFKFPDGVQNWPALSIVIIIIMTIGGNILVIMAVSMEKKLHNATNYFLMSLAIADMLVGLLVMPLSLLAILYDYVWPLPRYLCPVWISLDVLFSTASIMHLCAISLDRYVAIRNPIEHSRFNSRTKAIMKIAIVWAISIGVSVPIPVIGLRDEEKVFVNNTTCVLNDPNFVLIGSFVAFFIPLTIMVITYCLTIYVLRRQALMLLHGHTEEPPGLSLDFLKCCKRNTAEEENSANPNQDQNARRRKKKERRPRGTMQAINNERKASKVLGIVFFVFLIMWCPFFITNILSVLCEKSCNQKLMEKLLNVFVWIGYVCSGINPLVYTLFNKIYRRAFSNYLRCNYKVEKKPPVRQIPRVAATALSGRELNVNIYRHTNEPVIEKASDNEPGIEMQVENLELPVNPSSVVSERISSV
Sequence of Sodium-dependent noradrenaline transporter (Homo sapiens) (P23975 whole entry): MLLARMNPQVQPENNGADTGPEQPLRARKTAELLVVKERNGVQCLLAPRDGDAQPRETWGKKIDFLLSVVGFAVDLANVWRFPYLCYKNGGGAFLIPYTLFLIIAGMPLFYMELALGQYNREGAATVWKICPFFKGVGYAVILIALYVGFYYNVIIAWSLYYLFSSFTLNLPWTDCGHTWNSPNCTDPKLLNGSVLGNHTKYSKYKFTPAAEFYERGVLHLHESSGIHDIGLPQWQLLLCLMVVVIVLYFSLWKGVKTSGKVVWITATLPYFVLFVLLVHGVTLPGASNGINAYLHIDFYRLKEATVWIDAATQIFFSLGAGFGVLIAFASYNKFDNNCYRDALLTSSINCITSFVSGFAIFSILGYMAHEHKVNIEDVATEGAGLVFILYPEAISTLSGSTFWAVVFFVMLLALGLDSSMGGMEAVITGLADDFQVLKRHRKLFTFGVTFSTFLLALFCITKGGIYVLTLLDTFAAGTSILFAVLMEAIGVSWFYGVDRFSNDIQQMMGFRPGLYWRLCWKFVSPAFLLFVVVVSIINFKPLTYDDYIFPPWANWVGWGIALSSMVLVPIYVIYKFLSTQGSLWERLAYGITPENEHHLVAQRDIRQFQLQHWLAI
Sequence of Sigma intracellular receptor 2 (Homo sapiens) (Q5BJF2 whole entry): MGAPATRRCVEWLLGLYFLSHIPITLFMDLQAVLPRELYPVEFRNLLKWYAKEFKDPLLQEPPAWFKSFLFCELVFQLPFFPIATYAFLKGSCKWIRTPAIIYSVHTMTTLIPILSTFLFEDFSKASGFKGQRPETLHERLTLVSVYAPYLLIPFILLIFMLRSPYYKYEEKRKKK

Cn1c2cccc(=O)c-2nc2ccccc21 [PYOCYANIN]
inactive: [1] | [2] | [3] | [4] | [5] | [6] | [7] | [8] | [9] | Rattus norvegicus [10] | [11] | [12] | [13] | [14] | [15] | [16] | [17] | [18] | [19] | [20] | [21] | [22] | [23] | [24] | [25] | Rattus norvegicus [26] | [27] | [28] | [29]
